Data on seven compounds can be found in ChEMBL document CHEMBL1153796, “Isoprenylated chromone derivatives from the plant endophytic fungus Pestalotiopsis fici” (J Nat Prod, 2009).

In experiment [1] the test system is Human immunodeficiency virus 1. Put plainly: Antiviral activity against HIV1 infected human C8166 cells assessed as inhibition of viral replication after 4 days by p24 antigen capture ELISA. As to conditions: Human immunodeficiency virus 1, C8166, 96 h. The experiment is classed as functional, organism-based. (In general: ELISA stands for enzyme-linked immunosorbent assay.)

A further experiment deals with HeLa. Put plainly: Cytotoxicity against human HeLa cells after 48 hrs by MTT assay. The format is functional, cell-based. In outline:
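Cells plated at 10^4/well and allowed to attach overnight. Exposed to compound dilutions from DMSO stock (vehicle 0.2% DMSO) for 4 h at 37 °C, then grown 48 h in fresh DMEM. MTT at 0.5 mg/mL added for 3 h, formazan dissolved in DMSO, absorbance at 540 nm; 5-fluorouracil as positive control.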
For orientation: Formazan colour is commonly taken as a measure of viable cells.

In another experiment the test system is MCF7. Put plainly: Cytotoxicity against human MCF7 cells after 48 hrs by MTT assay. The experiment is classed as functional, cell-based. As to conditions: MCF7, 48 h.
The test system of another experiment is C8166. Put plainly: Cytotoxicity against human C8166 cells after 4 days by MTT assay. The experiment is classed as cell-based. To be noted: C8166, 96 h. In outline:
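C8166 cells seeded at 3 × 10^4/well with various compound concentrations in triplicate, 37 °C, 5% CO2, run alongside the HIV-1 assay.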

Molecules are shown by their SMILES. Where only a bound is given, the exact number is not on record here.

A word on the EC50: it is the concentration needed to bring the measured effect to its halfway point. One may read the IC50 as the point on the concentration scale where inhibition reaches its midpoint. Consider `CC(C)=CC=C1C2=C(C[C@H](O)[C@@H]1O)C(=O)CC(C)(C)O2` (mixture of isomers), for which, in experiment [1], the EC50 stood at 89.2 µM. Also, the IC50 in the experiment with HeLa and in the experiment on MCF7 was over 144 µM each time.
For `O=c1[nH]cc(F)c(=O)[nH]1` [FLUOROURACIL], the IC50 in the experiment on HeLa came out at 10 µM.
Take `CC(C)=CC[C@]12O[C@H]1[C@@H](O)CC1=C2OC(C)(C)CC1=O` [PESTALOFICIOL F]: in experiment [1], the EC50 is over 100 µM. Moreover, the IC50 with HeLa and with MCF7 was over 144 µM in each case.
Take `CC1(C)CC(=O)C2=C(O1)C1=C[C@@H](C(C)(C)O)O[C@H]1[C@@H](O)C2` [PESTALOFICIOL I]: in experiment [1], the EC50 was over 100 µM. Besides, the figures for the IC50 with HeLa and in the experiment on MCF7 were over 136 µM and 136 µM, respectively.
As a reminder, the CC50 is the concentration giving 50% cytotoxicity. In the case of `CC(C)=CCc1cc(O)cc2c1OC(C)(C)CC2=O` [PESTALOFICIOL J], the half-maximal effective concentration (EC50) in experiment [1] is 8 µM. The half-inhibitory concentration (IC50) in the experiment with HeLa is 21.2 µM; in the experiment with MCF7, over 154 µM. The same compound registered a CC50 with C8166 of over 100 µM.
Take `CC(=O)OC1=CC(C)(C)Oc2c(CC=C(C)C)cc(O)cc21` [PESTALOFICIOL K]: the 50% effective concentration (EC50) in experiment [1] came to 78.2 µM. For the same compound, the IC50 with HeLa is 99.3 µM; with MCF7, over 132 µM.
Taken in the same sequence, the figures for `COC(=O)c1cc(OC)cc(O)c1C(=O)c1c(O)cc(C)c(C2=CC(C)(C)Oc3c(CC=C(C)C)cc(O)cc32)c1O` [PESTALOFICIOL L] were over 100 µM, 8.7 µM and 17.4 µM.
